# Most compounds without a hit are left out; they make up all but 4.7% or so of the library.
# MPTP inh: mitochondrial permeability transition pore inhibitors, primary screen, biochemical, isolated mouse mitochondria, absorbance | Ca2+ swelling absorbance, 30 min | inhibition, % at 10 µM | 360,000 compounds, 1.4% hits;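 active = inhibition of 50% or more, scaled per plate between neutral and stimulator controls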;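 note: 0% = DMSO wells given calcium and 100% = 1 mM EGTA wells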
# NR3A LBD binder: binders of NR3A ligand-binding domain, primary screen, biophysical, differential scanning fluorimetry, uHTS. Glutamate receptor ionotropic, NMDA 3A (GRIN3A) ligand-binding domain. NR3A LBD differential scanning fluorimetry, Tm shift; 0% = protein alone, 100% = glycine-bound protein. Tm shift relative to glycine control, % at 25 µM. 340,000 compounds, 2.5% hits. AID 1259313, 2017;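 active = melting temperature shift of at least 10% of the positive control shift, at one fixed dose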
# MT1-MMP act inh: blockers of MT1-MMP proenzyme processing, primary screen, HT1080 RFP-PRO-GFP cells, GFP/RFP fluorescence. AID 651647, 2012. 360,000 compounds, 0.061% hits. Matrix metalloproteinase-14 (Homo sapiens), P50281. GFP/RFP ratio change, % at 20 µM. GFP/RFP ratio fluorescence, overnight; percent of plate control window, DMSO zero;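 active = GFP/RFP ratio change of at least 30% with cell ATP level not reduced by more than half and red fluorescence within 50% of control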
#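 Read-out: GFP/RFP fluorescence ratio; Test system: RFP-PRO-GFP reporter HT1080 cells; Compound dosing: single-point 20 µM compound, 1% DMSO; Times: overnight compound exposure at 37 °C.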
# ADAM10 inh: human ADAM10 inhibitors, primary screen, biochemical, QFRET, HTS; recombinant ADAM10, EDANS/DABCYL FRET peptide cleavage, 3 h; inhibition, % at 7 µM; 370,000 compounds, 0.62% hits; AID 720582, 2013;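 active = inhibition above a per-campaign cutoff equal to the mean of compounds falling between control-based bounds plus 3 SD, cut at about 20% in these data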;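 note: 0% = DMSO wells while the 100% control is not disclosed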
# SKN-1 inh: suppressors of acrylamide-induced Pgst-4::GFP reporter in worms, primary screen, SKN-1 inhibitor project, whole organism, uHTS, GFP/RFP fluorescence ratio, strain VP596 | inhibition, % at 21.8 µM | C. elegans VP596 Pgst-4::GFP/RFP ratio, 24 h | 360,000 compounds, 0.49% hits;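 active = interference check ratio from 0.5 to 1.5 plus GFP to RFP signal ratio inhibition reaching or exceeding a fixed threshold, cut at about 30% in these data, passing the limit was not always enough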
# ADAM17 inh: ADAM17 inhibitors, primary screen, biochemical, QFRET; Disintegrin and metalloproteinase domain-containing protein 17 (Homo sapiens), P78536; inhibition, % at 6.95 µM; 370,000 compounds, 0.83% hits; recombinant ADAM17, EDANS/DABCYL FRET peptide cleavage; AID 720648, 2013;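 active = inhibition above the mean of compounds lying between control limits plus 3 SD, set per campaign, cut at about 8.5% in these data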;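 note: 0% = DMSO-only wells as the low control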
# Target sequence (P78536 215-824 limits assumed): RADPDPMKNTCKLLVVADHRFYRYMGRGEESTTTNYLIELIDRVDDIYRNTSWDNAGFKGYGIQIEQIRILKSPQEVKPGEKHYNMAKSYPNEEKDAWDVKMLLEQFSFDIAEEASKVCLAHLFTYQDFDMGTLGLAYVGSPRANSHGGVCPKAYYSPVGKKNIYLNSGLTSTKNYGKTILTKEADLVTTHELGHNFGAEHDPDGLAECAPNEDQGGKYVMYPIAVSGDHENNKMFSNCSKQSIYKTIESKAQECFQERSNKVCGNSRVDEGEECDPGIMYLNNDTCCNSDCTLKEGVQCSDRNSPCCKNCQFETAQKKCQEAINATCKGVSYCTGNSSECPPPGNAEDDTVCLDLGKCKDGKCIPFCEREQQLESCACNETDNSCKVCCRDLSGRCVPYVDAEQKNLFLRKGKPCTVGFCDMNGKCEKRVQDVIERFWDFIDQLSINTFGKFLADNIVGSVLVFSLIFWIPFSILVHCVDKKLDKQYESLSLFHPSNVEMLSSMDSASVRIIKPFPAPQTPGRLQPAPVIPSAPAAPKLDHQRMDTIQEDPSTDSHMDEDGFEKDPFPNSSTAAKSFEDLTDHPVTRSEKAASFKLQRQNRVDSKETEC
# Active calls of the source: *; i = inactive; . = no result shown.
SMILES,MPTP inh,NR3A LBD binder,MT1-MMP act inh,ADAM10 inh,SKN-1 inh,ADAM17 inh
C=CCn1c(O)c(/C(C)=N/N2CCCCCC2)c(=O)[nH]c1=O,0,14*,4,5,-1,0
CCOCCCn1c(N)c(C(=O)Nc2sc3c(c2C(=O)OC)CCCC3)c2nc3ccccc3nc21,4,17*,-134,i,19,-456
CCOC(=O)C1(CCc2ccccc2)CCN(CC(O)CO)CC1 (configuration not stated),0,4,-3,2,23,-4
COC1=C(OC)[C@]23CCc4ccc(OC)c(OC)c4[C@]2(CCN3C)CC1=O,-1,13*,2,10,-8,6
CCCCN1C(=O)NC(=O)C2(Cc3cc(C)ccc3N(C)C2)C1=O (configuration not stated),4,-3,-1,-3,41*,-4
C=CCn1c(=O)c(C=Nc2cccc([N+](=O)[O-])c2)c(O)n(CCCC)c1=O,1,-1,-176,11,-31,-1
CC(C)N(Cc1ccco1)/N=C/c1c(O)n(Cc2ccccc2)c(=O)[nH]c1=O,3,-2,7,-1,1,3
COC(=O)C12OCC34C(CC5C(C)=C(O)C(=O)CC5(C)C3C(O)C1O)OC(=O)C(OC(=O)/C=C(\C)C(C)C)C24 (configuration not stated),-1,-1,-43,8,56*,5
O=[N+]([O-])c1ccc2c(c1)Cc1cc(O)ccc1-2,1,14*,-20,-9,13,5
COC(=O)C1=C(c2ccc(OC(F)(F)F)cc2)C[C@@H]2CC[C@H]1N2C(=O)NCc1ccc(F)cc1,0,-9,2,15,23,3
O=c1[nH]c(O)c(/C=C2\C=Nc3ccc(OCc4ccccc4)cc32)c(=O)[nH]1,2,6,3,-5,13,-6
CCOC(=O)[C@]12Cc3cc(OC)ccc3[C@H]1N(Cc1ccccc1)C(=O)c1ccccc12,-1,-4,-6,3,8,-1
Cc1cc(C)cc(N2C(=O)NC(=O)/C(=C\c3cccn3-c3ccccc3)C2=O)c1,5,24*,1,2,-3,3
COc1ccc(C(c2nnnn2Cc2ccccc2)N2CCC3(CC2)C(=O)NCN3c2ccccc2)cc1 (configuration not stated),0,.,3,11,4,5
COc1ccc(C(=O)O)cc1OC,0,1,1,-13,-5,-1
CN(C)c1cc[n+](CC(O)C[n+]2ccc(N(C)C)cc2)cc1,0,-3,1,3,-1,1
COc1cc(C)c(CNCCc2c[nH]c3ccccc23)cc1C,3,1,-7,-1,16,-3
COC(=O)C1=C(c2ccccc2OCc2ccccc2)C[C@@H]2CC[C@H]1N2C(=O)NCCCOC(C)C,-2,0,-4,1,-3,-1
Cc1cccc(NC(=O)COC(=O)c2cc(C)n(C3CC3)c2C)c1,-1,-1,-5,-16,3,-6
O=C(Cc1cc(=O)oc2cc(O)ccc12)NN=Cc1ccc(N(CCCl)CCCl)cc1,1,18*,-4,i,3,i
Cc1ccc(N2C(=O)NC(=O)C3(Cc4ccccc4N4CCCC43)C2=O)cc1 (configuration not stated),2,-1,-10,-35,59*,-7
CC(=O)Nc1ccc(C(=O)OCC(=O)Nc2ccc(Cl)cc2C(=O)c2ccccc2)cc1,-2,-2,4,4,0,-2
CC(=O)N(C1=NCCCS1)c1ccc(F)cc1,0,5,5,4,39*,0
O=c1[nH]c(=O)n(CCc2ccccc2)c(O)c1C=NCCN1CCNCC1,-9,0,-1,-2,-21,3
O=C(COC(=O)c1ccc(O)cc1)Nc1ccc(Cl)cc1C(=O)c1ccccc1,11,18*,-7,16,-3,8
SMILES,MPTP inh,NR3A LBD binder,MT1-MMP act inh,ADAM10 inh,SKN-1 inh,ADAM17 inh
COc1cccc(N2CCN(Cc3ccc(Cl)cc3)CC2)c1,2,-2,-4,.,13,.
S=P(c1ccccc1)(c1ccccc1)c1cnc2ccccn12,.,.,.,7,.,2
CCOC(=O)C(C)Oc1cc(C)cc2oc(=O)c3c(c12)CCCC3 (configuration not stated),1,15*,7,-67,18,-28
O=c1[nH]c(=O)n(Cc2ccc(F)cc2)c(O)c1C=NCCN1CCCCC1,0,20*,2,9,5,-3
COC(=O)C(C)Oc1cc(C)cc2oc(=O)c3c(c12)CCCC3 (configuration not stated),2,-1,3,-282,2,-91
CCn1cc(C(=O)c2ccccc2)c2ccccc21,-1,0,0,-2,16,0
O=C1NC(=O)N(CCNc2ncc(C(F)(F)F)cc2Cl)C(=O)C1/C=N/OCc1c(F)cccc1Cl (configuration not stated),1,-1,-3,7,16,-2
CCN(CC)c1ccc(/C=C2/C(=O)NC(=O)N(Cc3ccco3)C2=O)cc1,31,24*,-44,-6,42,-1
O=C(CN1CCOCC1)c1cccc2ccccc12,-2,-2,-6,2,38*,-1
CCC1([N+](=O)[O-])COP(=O)(NCc2cccnc2)OC1 (configuration not stated),-1,13*,4,5,-5,0
O=C(N/N=C/c1c(O)n(Cc2ccccc2)c(=O)[nH]c1=O)c1ccccc1O,0,2,10,-27,37*,-10
CCN(CC)c1ccc(/C=C2\C(=O)NC(=O)N(CC3CCCO3)C2=O)cc1 (configuration not stated),27,3,-3,-1,42*,1
Cc1cc(C(=O)CS(=O)(=O)c2ccc(F)cc2)cc(C)c1OC(=O)N(C)C,3,-1,2,0,-14,2
COC(=O)c1ccc(CN2CCSC2=N)cc1,-2,-1,-4,-2,6,-6
CCOc1cc(/C=C2/C(=O)NC(=O)N(c3ccc(CC)cc3)C2=O)ccc1OC(=O)c1cccs1,0,74*,-10,.,1,.
O=[N+]([O-])c1cccc(O)c1,-4,2,1,-8,5,0

# From PubChem
